The source made the active and inactive calls. The rule behind the calls is not given here.
Key:
[1] = molecular target: T1, Tyrosine-protein kinase BTK (Homo sapiens, UniProt Q06187); test: Inhibition of BTK (unknown origin) by ADP-gloassay
[2] = molecular target: T2, Phosphatidylinositol 4,5-bisphosphate 3-kinase catalytic subunit delta isoform (Homo sapiens) (UniProt O00329); test: Inhibition of PI3Kdelta (unknown origin) at 200 nM by ADP-gloassay relative to control
T2 sequence (whole entry): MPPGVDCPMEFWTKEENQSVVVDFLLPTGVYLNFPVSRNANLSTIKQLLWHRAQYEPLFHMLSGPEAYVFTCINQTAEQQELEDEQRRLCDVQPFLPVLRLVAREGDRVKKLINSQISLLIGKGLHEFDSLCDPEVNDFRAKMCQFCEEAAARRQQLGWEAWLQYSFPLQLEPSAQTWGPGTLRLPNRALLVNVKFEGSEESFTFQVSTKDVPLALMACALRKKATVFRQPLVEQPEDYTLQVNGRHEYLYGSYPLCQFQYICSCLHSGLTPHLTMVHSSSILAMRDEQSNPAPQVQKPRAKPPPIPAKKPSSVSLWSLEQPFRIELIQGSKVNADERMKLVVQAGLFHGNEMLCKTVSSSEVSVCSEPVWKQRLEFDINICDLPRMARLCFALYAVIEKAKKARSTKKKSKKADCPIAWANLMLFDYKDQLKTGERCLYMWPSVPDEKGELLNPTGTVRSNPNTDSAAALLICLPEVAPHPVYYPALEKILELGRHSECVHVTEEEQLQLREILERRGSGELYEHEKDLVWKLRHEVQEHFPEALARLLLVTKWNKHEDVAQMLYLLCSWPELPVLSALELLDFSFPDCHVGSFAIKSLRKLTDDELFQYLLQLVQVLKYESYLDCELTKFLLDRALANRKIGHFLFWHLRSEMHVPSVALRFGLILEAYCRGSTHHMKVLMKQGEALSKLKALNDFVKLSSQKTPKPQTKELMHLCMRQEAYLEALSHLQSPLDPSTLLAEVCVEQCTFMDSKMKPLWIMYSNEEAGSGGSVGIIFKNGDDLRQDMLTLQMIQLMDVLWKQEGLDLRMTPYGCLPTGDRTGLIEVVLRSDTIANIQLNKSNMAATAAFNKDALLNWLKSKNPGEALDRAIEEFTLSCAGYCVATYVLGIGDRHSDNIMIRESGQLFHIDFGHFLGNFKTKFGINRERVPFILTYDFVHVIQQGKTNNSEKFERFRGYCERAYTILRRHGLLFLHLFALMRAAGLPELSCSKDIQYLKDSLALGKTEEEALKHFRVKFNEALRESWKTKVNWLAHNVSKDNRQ
Summary of the method: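 PI3Kδ was tested with the PI3K-Glo Class I Profiling Kit and a luminescence read-out, following the manufacturer's protocol. Each compound was tested at a single concentration of 200 nM and expressed as percent inhibition versus control.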

Raji [3] = test: Antiproliferative activity against human Raji cells after 48 hrs by CCK8 assay; format: functional, cell-based
Summary of the method: (§1)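 Raji and Ramos cells grown in RPMI1640 or IMDM with 10% FBS, 37 °C, 5% CO2. Seeded at 3000-5000 cells/well and left 12-24 h before dosing. Several compound concentrations given for 48 h. CCK-8 then added for 4 h and OD read at 450 nm. IC50 is the concentration giving 50% cell death versus control, calculated from inhibition ratios.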

[4] = molecular target: T1, Tyrosine-protein kinase BTK; conditions: at 200 nM
[5] = molecular target: T3, Phosphatidylinositol 4,5-bisphosphate 3-kinase catalytic subunit delta isoform (Homo sapiens, UniProt O00329); test: Inhibition of PI3Kdelta (unknown origin) by ADP-gloassay
T3 sequence (O00329 whole entry): T2 sequence (whole entry)
Summary of the method: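 PI3K isoform activity was measured with the PI3K-Glo Class I Profiling Kit, a luminescent ADP-Glo-type read-out, following the manufacturer's protocol.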

Ramos [6] = test: Antiproliferative activity against human Ramos cells after 48 hrs by CCK8 assay; format: functional, cell-based; summary of the method: as §1
Raji [7] = test: Antiproliferative activity against human Raji cells at 5 uM up to 24 hrs by CCK8 assay; format: functional, cell-based
Summary of the method: (§2)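 Raji (Burkitt lymphoma) cells in RPMI1640 or IMDM with 10% FBS, 37 °C, 5% CO2; seeded 3000-5000 cells/well, preincubated 12-24 h, then exposed to compound. Cells collected at different times and viability read by CCK-8 (4 h incubation, OD 450 nm).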

Raji [8] = test: Antiproliferative activity against human Raji cells at 5 uM after 24 hrs by CCK8 assay; format: functional, cell-based; summary of the method: as §2
Ramos [9] = test: Induction of apoptosis in human Ramos cells assessed as early apoptotic cells at 5 uM after 48 hrs by Annexin-V-FITC/propidium iodide staining based flow cytometric analysis (reference value: 1.08%); format: functional
Ramos [10] = test: Induction of apoptosis in human Ramos cells assessed as late apoptotic cells at 5 uM after 48 hrs by Annexin-V-FITC/propidium iodide staining based flow cytometric analysis (reference value: 0.98%); format: functional
Ramos [11] = test: Induction of apoptosis in human Ramos cells assessed as necrotic cells at 5 uM after 48 hrs by Annexin-V-FITC/propidium iodide staining based flow cytometric analysis (reference value: 1.11%); format: functional
Ramos [12] = test: Induction of apoptosis in human Ramos cells assessed as viable cells at 5 uM after 48 hrs by Annexin-V-FITC/propidium iodide staining based flow cytometric analysis (reference value: 96.83%); format: functional; conditions: read-out: Activity
Ramos [13] = test: Cell cycle arrest in human Ramos cells assessed as accumulation at G0/G1 phase at 5 uM after 48 hrs by propidium iodide staining based flow cytometric analysis (reference value: 24.65%); format: functional
Ramos [14] = test: Cell cycle arrest in human Ramos cells assessed as accumulation at S phase at 5 uM after 48 hrs by propidium iodide staining based flow cytometric analysis (reference value: 71.08%); format: functional
Ramos [15] = test: Cell cycle arrest in human Ramos cells assessed as accumulation at G2/M phase at 5 uM after 48 hrs by propidium iodide staining based flow cytometric analysis (reference value: 4.26%); format: functional
Ramos [16] = test: Cell cycle arrest in human Ramos cells assessed as accumulation at apoptotic phase at 5 uM after 48 hrs by propidium iodide staining based flow cytometric analysis (reference value: 5.03%); format: functional
[17] = molecular target: Phosphatidylinositol 4,5-bisphosphate 3-kinase catalytic subunit alpha isoform (Homo sapiens, UniProt P42336); test: Inhibition of PI3Kalpha (unknown origin) by ADP-gloassay
Sequence of Phosphatidylinositol 4,5-bisphosphate 3-kinase catalytic subunit alpha isoform (P42336 whole entry, canonical isoform): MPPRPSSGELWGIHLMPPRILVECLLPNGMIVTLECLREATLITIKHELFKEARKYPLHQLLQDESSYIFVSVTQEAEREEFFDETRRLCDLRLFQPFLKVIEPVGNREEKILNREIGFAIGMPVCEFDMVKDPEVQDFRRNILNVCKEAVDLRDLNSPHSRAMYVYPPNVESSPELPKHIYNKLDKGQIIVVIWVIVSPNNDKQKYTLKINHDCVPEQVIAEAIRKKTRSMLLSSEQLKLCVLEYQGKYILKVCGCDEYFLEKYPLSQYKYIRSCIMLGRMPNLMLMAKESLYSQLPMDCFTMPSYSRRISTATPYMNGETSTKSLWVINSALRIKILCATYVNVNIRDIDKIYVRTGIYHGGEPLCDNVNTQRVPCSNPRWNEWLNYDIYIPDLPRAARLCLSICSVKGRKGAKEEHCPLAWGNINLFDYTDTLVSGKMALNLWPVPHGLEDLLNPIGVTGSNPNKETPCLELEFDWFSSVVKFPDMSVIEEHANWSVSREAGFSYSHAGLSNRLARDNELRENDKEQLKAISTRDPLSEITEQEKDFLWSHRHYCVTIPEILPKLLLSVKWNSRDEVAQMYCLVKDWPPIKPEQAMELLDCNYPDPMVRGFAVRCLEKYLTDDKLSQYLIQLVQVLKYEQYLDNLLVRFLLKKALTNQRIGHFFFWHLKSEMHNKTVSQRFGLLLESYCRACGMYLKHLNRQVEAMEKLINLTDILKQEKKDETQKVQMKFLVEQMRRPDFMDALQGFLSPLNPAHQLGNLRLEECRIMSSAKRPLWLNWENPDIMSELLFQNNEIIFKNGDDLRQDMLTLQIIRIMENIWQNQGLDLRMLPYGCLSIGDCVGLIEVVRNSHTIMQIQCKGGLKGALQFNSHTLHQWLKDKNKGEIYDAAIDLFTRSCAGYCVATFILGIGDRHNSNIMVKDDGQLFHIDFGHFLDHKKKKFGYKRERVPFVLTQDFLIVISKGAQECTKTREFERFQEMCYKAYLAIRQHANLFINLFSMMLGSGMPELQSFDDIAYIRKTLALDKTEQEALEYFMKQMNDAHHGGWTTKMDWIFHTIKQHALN
Summary of the method: (§3)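 PI3K isoform activity was measured with the PI3K-Glo Class I Profiling Kit, a luminescent ADP-Glo-type read-out, following the manufacturer's protocol. Compounds were tested over 1 nM–5 μM to give IC50 values.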

[18] = molecular target: Phosphatidylinositol 4,5-bisphosphate 3-kinase catalytic subunit beta isoform (Homo sapiens, UniProt P42338); test: Inhibition of PI3Kbeta (unknown origin) by ADP-gloassay; summary of the method: as §3
Sequence of Phosphatidylinositol 4,5-bisphosphate 3-kinase catalytic subunit beta isoform (P42338 whole entry, canonical isoform): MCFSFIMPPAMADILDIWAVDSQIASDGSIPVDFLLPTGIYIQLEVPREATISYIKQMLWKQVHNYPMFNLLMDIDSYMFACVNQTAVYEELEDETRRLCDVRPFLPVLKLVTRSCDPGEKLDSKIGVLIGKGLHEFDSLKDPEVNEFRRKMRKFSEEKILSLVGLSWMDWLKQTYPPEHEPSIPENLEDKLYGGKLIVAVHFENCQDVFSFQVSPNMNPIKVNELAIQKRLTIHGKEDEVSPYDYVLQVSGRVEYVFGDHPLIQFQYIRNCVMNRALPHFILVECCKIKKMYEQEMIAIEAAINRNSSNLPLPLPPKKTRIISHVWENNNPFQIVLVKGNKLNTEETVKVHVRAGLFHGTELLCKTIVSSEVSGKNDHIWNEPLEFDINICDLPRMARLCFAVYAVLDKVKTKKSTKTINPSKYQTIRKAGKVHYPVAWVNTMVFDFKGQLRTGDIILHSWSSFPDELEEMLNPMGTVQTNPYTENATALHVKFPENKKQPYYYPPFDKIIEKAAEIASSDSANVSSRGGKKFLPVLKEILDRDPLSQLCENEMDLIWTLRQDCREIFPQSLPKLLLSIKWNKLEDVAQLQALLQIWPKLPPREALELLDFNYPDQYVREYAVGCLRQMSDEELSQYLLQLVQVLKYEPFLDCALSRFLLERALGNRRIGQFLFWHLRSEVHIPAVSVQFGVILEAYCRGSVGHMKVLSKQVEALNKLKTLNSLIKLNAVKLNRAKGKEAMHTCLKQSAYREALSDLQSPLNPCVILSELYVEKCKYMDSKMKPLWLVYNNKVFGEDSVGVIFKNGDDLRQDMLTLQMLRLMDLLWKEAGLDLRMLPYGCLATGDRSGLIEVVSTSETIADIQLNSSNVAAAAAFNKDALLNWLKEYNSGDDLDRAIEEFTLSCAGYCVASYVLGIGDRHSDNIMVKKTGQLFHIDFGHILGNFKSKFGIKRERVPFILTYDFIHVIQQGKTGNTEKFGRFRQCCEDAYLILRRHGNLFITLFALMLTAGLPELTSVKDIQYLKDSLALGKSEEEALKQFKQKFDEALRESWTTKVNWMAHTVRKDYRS

[19] = molecular target: Phosphatidylinositol 4,5-bisphosphate 3-kinase catalytic subunit gamma isoform (Homo sapiens, UniProt P48736); test: Inhibition of PI3Kgamma (unknown origin) by ADP-gloassay; summary of the method: as §3
Sequence of Phosphatidylinositol 4,5-bisphosphate 3-kinase catalytic subunit gamma isoform (P48736 whole entry, canonical isoform): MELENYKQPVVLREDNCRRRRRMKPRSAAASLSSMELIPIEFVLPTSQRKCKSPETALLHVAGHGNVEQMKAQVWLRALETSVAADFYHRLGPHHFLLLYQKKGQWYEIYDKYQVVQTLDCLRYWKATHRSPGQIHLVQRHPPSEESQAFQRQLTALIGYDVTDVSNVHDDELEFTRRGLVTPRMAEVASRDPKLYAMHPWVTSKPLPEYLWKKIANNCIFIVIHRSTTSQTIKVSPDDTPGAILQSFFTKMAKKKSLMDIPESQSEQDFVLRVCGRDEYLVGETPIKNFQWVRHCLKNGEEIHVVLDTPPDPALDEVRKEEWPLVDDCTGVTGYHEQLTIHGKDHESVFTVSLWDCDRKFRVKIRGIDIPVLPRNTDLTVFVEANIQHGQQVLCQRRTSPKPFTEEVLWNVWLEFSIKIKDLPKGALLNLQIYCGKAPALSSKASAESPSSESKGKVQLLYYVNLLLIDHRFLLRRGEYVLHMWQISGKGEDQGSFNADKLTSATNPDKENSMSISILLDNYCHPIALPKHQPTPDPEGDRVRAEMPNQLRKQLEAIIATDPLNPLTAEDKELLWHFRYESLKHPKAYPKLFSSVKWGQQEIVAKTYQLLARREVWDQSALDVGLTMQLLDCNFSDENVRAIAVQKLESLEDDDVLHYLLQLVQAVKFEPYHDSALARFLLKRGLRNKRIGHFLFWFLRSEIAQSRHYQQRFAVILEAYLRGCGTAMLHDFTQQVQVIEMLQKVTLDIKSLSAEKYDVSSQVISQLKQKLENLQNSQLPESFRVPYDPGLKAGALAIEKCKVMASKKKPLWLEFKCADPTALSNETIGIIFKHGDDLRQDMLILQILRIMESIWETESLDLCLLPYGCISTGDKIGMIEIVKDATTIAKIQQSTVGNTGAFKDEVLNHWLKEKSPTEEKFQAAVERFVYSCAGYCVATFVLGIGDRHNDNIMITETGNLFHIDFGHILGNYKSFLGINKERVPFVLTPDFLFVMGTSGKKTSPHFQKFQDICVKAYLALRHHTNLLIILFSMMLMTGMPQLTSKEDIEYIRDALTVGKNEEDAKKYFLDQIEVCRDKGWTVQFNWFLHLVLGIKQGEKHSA

[20] = molecular target: Serine/threonine-protein kinase mTOR (Homo sapiens, UniProt P42345); test: Inhibition of mTOR (unknown origin) by ADP-gloassay
[21] = molecular target: T2, Phosphatidylinositol 4,5-bisphosphate 3-kinase catalytic subunit delta isoform (Homo sapiens); test: Inhibition of PI3Kdelta in human Ramos cells assessed as reduction in Akt phosphorylation at Ser473 residues at 0.25 to 4 uM after 4 hrs by Western blot analysis; format: cell-based
Summary of the method: (§4)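 Cells were treated with compound for 4 h, then stimulated or not with anti-human IgM F(ab')2. They were lysed in Tris-Cl pH 6.8/4% SDS/glycerol/β-mercaptoethanol buffer on ice and protein was quantified by BCA. Equal protein was run on 12% SDS-PAGE and transferred to PVDF. Blots were probed with specific primary antibodies overnight at 4 °C and HRP secondaries 1 h at 37 °C, with ECL detection.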

[22] = molecular target: T2, Phosphatidylinositol 4,5-bisphosphate 3-kinase catalytic subunit delta isoform (Homo sapiens); test: Inhibition of PI3Kdelta in human Ramos cells assessed as reduction in mTOR phosphorylation at Ser2481 residues at 0.25 to 4 uM after 4 hrs by Western blot analysis; format: cell-based; summary of the method: as §4
[23] = molecular target: T2, Phosphatidylinositol 4,5-bisphosphate 3-kinase catalytic subunit delta isoform (Homo sapiens); test: Inhibition of PI3Kdelta in human Ramos cells assessed as reduction in Akt phosphorylation at Ser473 residues at 0.25 to 1 uM after 4 hrs by Western blot analysis; format: cell-based
Summary of the method: (§5)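 Ramos cells pretreated with compound for 4 h, then stimulated or not with anti-human IgM F(ab')2. Cells were washed in PBS and lysed on ice for 0.5 h in Tris-Cl pH 6.8/SDS/glycerol/β-mercaptoethanol/PMSF/NaF/DTT buffer, then heated. Protein was quantified by BCA, with equal amounts run on 12% SDS-PAGE and semi-dry blotted to PVDF. Primary antibodies overnight at 4 °C, HRP secondary 1 h at 37 °C, ECL detection on film.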

[24] = molecular target: T2, Phosphatidylinositol 4,5-bisphosphate 3-kinase catalytic subunit delta isoform (Homo sapiens); test: Inhibition of PI3Kdelta in human Ramos cells assessed as reduction in mTOR phosphorylation at Ser2481 residues at 0.25 to 1 uM after 4 hrs by Western blot analysis; format: cell-based; summary of the method: as §5

T1 sequence (Q06187 whole entry, canonical isoform): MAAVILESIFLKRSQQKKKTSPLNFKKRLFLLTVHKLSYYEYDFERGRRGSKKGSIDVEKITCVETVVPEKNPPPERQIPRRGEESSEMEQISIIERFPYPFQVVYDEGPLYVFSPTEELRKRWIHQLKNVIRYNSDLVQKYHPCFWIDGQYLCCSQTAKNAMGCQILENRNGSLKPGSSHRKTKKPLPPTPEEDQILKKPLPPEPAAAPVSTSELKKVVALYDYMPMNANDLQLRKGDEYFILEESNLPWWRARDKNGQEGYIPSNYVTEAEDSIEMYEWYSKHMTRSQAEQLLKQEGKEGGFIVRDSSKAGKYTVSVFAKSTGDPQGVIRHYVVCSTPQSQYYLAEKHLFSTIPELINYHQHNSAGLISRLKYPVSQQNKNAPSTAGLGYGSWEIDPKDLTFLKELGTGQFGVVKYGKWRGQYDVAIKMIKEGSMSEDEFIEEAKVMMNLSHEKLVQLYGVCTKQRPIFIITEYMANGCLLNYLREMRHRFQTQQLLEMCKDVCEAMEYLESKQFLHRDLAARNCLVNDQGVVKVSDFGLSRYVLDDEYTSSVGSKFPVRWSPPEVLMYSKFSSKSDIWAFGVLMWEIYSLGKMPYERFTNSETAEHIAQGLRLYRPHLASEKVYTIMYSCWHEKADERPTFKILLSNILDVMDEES

SMILES | IC50 [1] [nM] | inhibition [2] | IC50 (Raji [3]) [µM] | inhibition [4] [%] | IC50 (Ramos [6]) [nM] | further results
COc1ccc(-c2cnc3oc4ccc(=O)n(-c5ccc(NC(=O)CN(C)C)cc5)c4c3c2)cn1 | 150 | inactive | > 40 | 58.8 |  | 
C=CC(=O)Nc1ccc(-n2c(=O)ccc3oc4ccc(-c5ccc(F)nc5)cc4c32)cc1 |  | 31.7% | 7.3 | 32.1 | 1650 | IC50 [5]: 1270 nM
COc1ccc(-c2cnc3oc4ccc(=O)n(-c5ccc(NC(=O)CN6CCNCC6)cc5)c4c3c2)cn1 |  | inactive | 33.7 | 32 |  | 
C=CC(=O)Nc1ccc(-n2c(=O)ccc3oc4ncc(-c5cccnc5)cc4c32)cc1 |  | 34.2% | 7.4 | 38.7 | 1330 | IC50 [5]: 1000 nM
C=CC(=O)N1CCC[C@@H](n2nc(-c3ccc(Oc4ccccc4)cc3)c3c(N)ncnc32)C1 [IBRUTINIB] |  |  |  |  | 5800 | Activity (Raji [7]): inactive; Activity (Raji [8]): Active; Activity (Ramos [9]): 5.12%; Activity (Ramos [10]): 2.71%; Activity (Ramos [11]): 0.37%; viability at 5 µM (Ramos [12]): 91.8%; Activity (Ramos [13]): 30.5%; Activity (Ramos [14]): 65.18%; Activity (Ramos [15]): 4.26%; Activity (Ramos [16]): 4.33%
C=CC(=O)Nc1cccc(-n2c(=O)ccc3oc4ccc(-c5cccnc5)cc4c32)c1 | 74 | 58.1% | 2.1 | 86.8 | 2650 | IC50 [5]: 170 nM; IC50 [17]: 855 nM; IC50 [18]: 2820 nM; IC50 [19]: 2180 nM; IC50 [20]: > 10 µM; inhibition [21]: Active; inhibition [22]: Active; Activity (Ramos [9]): 37.62%; Activity (Ramos [10]): 52.16%; Activity (Ramos [11]): 0.67%; viability at 5 µM (Ramos [12]): 9.55%; Activity (Ramos [13]): 60.8%; Activity (Ramos [14]): 34.56%; Activity (Ramos [15]): 4.64%; Activity (Ramos [16]): 55.36%
CN(C)CC(=O)Nc1ccc(-n2c(=O)ccc3oc4ccc(C5CCN(C(=O)OC(C)(C)C)CC5)cc4c32)cc1 |  | inactive | 7 | 49.2 |  | 
COc1ccc(-c2cnc3oc4ccc(=O)n(-c5ccc(NC(=O)CN6CCCCC6)cc5)c4c3c2)cn1 | 125 | inactive | > 40 | 55 |  | 
C=CC(=O)Nc1cccc(-n2c(=O)ccc3oc4ccc(-c5ccc(OC)nc5)cc4c32)c1 | 80 | 11.3% | 2.4 | 67.3 | 1300 | 
CN(C)CC(=O)Nc1ccc(-n2c(=O)ccc3oc4ccc(-c5cccnc5)cc4c32)cc1 | 50 | inactive | 7.1 | 63.4 | 3430 | 
CN(C)CC(=O)Nc1ccc(-n2c(=O)ccc3oc4ccc(C5CCNCC5)cc4c32)cc1 |  | inactive | 2.4 | 33.1 |  | 
Cn1c(=O)n(-c2ccc(C(C)(C)C#N)cc2)c2c3cc(-c4cnc5ccccc5c4)ccc3ncc21 [DACTOLISIB] |  |  | 0.22 |  | 6.8 | Activity (Ramos [9]): 53.54%; Activity (Ramos [10]): 40.03%; Activity (Ramos [11]): 0.64%; viability at 5 µM (Ramos [12]): 5.78%; Activity (Ramos [13]): 59.66%; Activity (Ramos [14]): 35.34%; Activity (Ramos [15]): 5%; inhibition [23]: Active; inhibition [24]: Active; Activity (Ramos [16]): 58.92%
C=CC(=O)Nc1cccc(-n2c(=O)ccc3oc4ccc(-c5ccc(F)nc5)cc4c32)c1 |  | 34% | 2.2 |  | 1860 | IC50 [5]: 920 nM
CN(C)CC(=O)Nc1ccc(-n2c(=O)ccc3oc4ccc(-c5cccc6[nH]ccc56)cc4c32)cc1 |  | inactive | 18.8 | 47.2 |  | 
CN(C)CC(=O)Nc1ccc(-n2c(=O)ccc3oc4ccc(-c5ccc(O)cc5)cc4c32)cc1 | 150 | inactive | 1.8 | 51.7 |  | 

— ChEMBL document CHEMBL4422626, “Optimization of novel benzofuro[3,2-b]pyridin-2(1H)-one derivatives as dual inhibitors of BTK and PI3Kδ” (Eur J Med Chem, 2019)
